Data taken from ChEMBL document CHEMBL4038326, “Discovery, Structure-Activity Relationship, and Binding Mode of an Imidazo[1,2-a]pyridine Series of Autotaxin Inhibitors” (J Med Chem, 2017).

Legend:
Autotaxin [1] = target: T1, Autotaxin (Homo sapiens, UniProt Q13822); assay: Inhibition of glycosylated human ATX using LPC 16:0 as substrate after 30 mins by luminescence assay
Method in brief: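 Started with 150 µM LPC 16:0 solution, 30 min at 37°C. Stopped with EGTA and choline detected by choline oxidase/HRP/TOOS/4-aminoantipyrine; read after 30 min at room temperature.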

Autotaxin [2] = target: T1, Autotaxin; assay: Inhibition of glycosylated human ATX using FS-3 as substrate preincubated for 30 mins followed by substrate addition measured after 30 mins by fluorescence assay
Method in brief: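 Fivefold compound dilutions from a 20 µM top. Started with 0.75 µM FS-3 solution; fluorescence (ex 485, em 520 nm) read after 30 min at room temperature. SD where replicated at least twice.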

Autotaxin [3] = target: Autotaxin (Rattus norvegicus, UniProt Q64610); assay: Inhibition of ATX in rat plasma assessed as reduction in plasma lysophosphatidic acid 18:2 levels after 2 hrs by LC-MS/MS method
Method in brief: (§1)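 Rat plasma thawed on ice and incubated with a compound dose range for 2 h at 37°C. Methanol precipitation with LPA 17:0 internal standard, isocratic C18 LC-MS/MS, LPA 18:2/LPA 17:0 peak-area ratio. % reduction = 100 − (ratio/control ratio × 100). Some compounds were tested only at 0.5, 5 and 50 µM (n = 3).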

[4] = target: Autotaxin (Rattus norvegicus) (UniProt Q64610); conditions: 0.5 uM
[5] = target: Autotaxin (Rattus norvegicus) (UniProt Q64610); conditions: 5 uM
[6] = target: Autotaxin (Rattus norvegicus) (UniProt Q64610); conditions: 50 uM
[7] = Half life in Sprague-Dawley rat at 1 mg/kg, iv; type: ADME, organism-based; conditions: in vivo
Method in brief: (§2)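 PK from single 1 mg/kg iv and 5 mg/kg po doses (n = 3); mice sampled compositely as a group of six. Plasma drug by LC-MS/MS against an eight-level calibration curve with QCs, LLOQ 4 ng/mL. Parameters by noncompartmental analysis of averaged plasma concentrations; CV% reported for rats.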

[8] = Half life in mouse at 1 mg/kg, iv; type: ADME, organism-based; conditions: in vivo; method in brief: as §2
[9] = Volume of distribution at steady state in mouse at 1 mg/kg, iv; type: ADME, organism-based; conditions: in vivo, read-out: Vdss; method in brief: as §2
[10] = Volume of distribution at steady state in Sprague-Dawley rat at 1 mg/kg, iv; type: ADME, organism-based; conditions: in vivo, read-out: Vdss; method in brief: as §2
[11] = Plasma concentration in Sprague-Dawley rat at 5 mg/kg, po measured after 0.5 hrs by LC-MS/MS method; type: ADME, organism-based
Method in brief: (§3)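 Fasted male Sprague Dawley rats dosed orally at 5 mg/kg in 10% hydroxypropyl-β-cyclodextrin (pH 3, citric acid); jugular catheter blood into Li-heparin at 0.5, 1, 3 h. Plasma level by LC-MS/MS against an eight-level calibration curve with QCs, LLOQ 4 ng/mL; mean of 3 animals.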

[12] = Plasma concentration in Sprague-Dawley rat at 5 mg/kg, po measured after 1 hr by LC-MS/MS method; type: ADME, organism-based; method in brief: as §3
[13] = Plasma concentration in Sprague-Dawley rat at 5 mg/kg, po measured after 3 hrs by LC-MS/MS method; type: ADME, organism-based; method in brief: as §3
Rattus norvegicus [14] = assay: In vivo inhibition of ATX in Sprague-Dawley rat plasma assessed as reduction in plasma lysophosphatidic acid 18:2 levels at 5 mg/kg, po measured after 0.5 hrs by LC-MS/MS method; type: functional
Method in brief: (§4)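 Fasted male Sprague Dawley rats given 5 mg/kg orally in 10% hydroxypropyl-β-cyclodextrin, pH 3 with citric acid. Jugular catheter blood taken into Li-heparin at 0.5, 1 and 3 h. Methanol precipitation with LPA 17:0 internal standard, isocratic C18 LC-MS/MS, peak-area ratio of LPA 18:2 to LPA 17:0 with no calibration curve. % reduction against the vehicle group mean at the same time; 3 animals.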

Rattus norvegicus [15] = assay: In vivo inhibition of ATX in Sprague-Dawley rat plasma assessed as reduction in plasma lysophosphatidic acid 18:2 levels at 5 mg/kg, po measured after 1 hr by LC-MS/MS method; type: functional; method in brief: as §4
Rattus norvegicus [16] = assay: In vivo inhibition of ATX in Sprague-Dawley rat plasma assessed as reduction in plasma lysophosphatidic acid 18:2 levels at 5 mg/kg, po measured after 3 hrs by LC-MS/MS method; type: functional; method in brief: as §4
[17] = Protein binding in Sprague-Dawley rat plasma; type: ADME, cell-free; conditions: read-out: PPB
[18] = target: Autotaxin (Rattus norvegicus) (UniProt Q64610); assay: Inhibition of ATX in rat plasma assessed as reduction in plasma lysophosphatidic acid 18:2 levels at 0.5 to 50 uM after 2 hrs by LC-MS/MS method relative to control; method in brief: as §1
[19] = Clearance in Sprague-Dawley rat at 1 mg/kg, iv; type: ADME, organism-based; conditions: in vivo; method in brief: as §2
[20] = Oral bioavailability in Sprague-Dawley rat at 5 mg/kg; type: ADME, organism-based; conditions: in vivo; method in brief: as §2

| IC50 (Autotaxin [1]) [nM] | SMILES | further results |
| --- | --- | --- |
| > 10000 | CCc1nc2ccc(C3CCN(S(C)(=O)=O)CC3)cn2c1N(C)c1nc2ccccc2s1 | – |
| 1210 | CCOC(=O)N1CCC(NCc2ccc3nc(CC)c(N(C)c4nc(-c5ccc(Cl)cc5)cs4)n3c2)CC1 | IC50 (Autotaxin [2]): 9 nM; IC50 (Autotaxin [3]): < 5000 nM; inhibition [4]: 7%; inhibition [5]: 67%; inhibition [6]: 100% |
| 357 | CCc1nc2ccc(C3CCN(S(=O)(=O)CCCN(C)C)CC3)cn2c1N(C)c1nc(-c2ccc(F)cc2)cs1 | – |
| – | CCc1nc2ccc(C3CCN(CC(=O)N4CC(O)C4)CC3)cn2c1N(C)c1nc(-c2ccc(F)cc2)c(C#N)s1 | half-life [7]: 2.1 h; half-life [8]: 2 h; Vd [9]: 1.7 L/kg; Vd [10]: 8.3 L/kg; concentration at 0.5 h [11]: 67 nM; concentration at 1 h [12]: 34 nM; concentration at 3 h [13]: 58 nM; inhibition in vivo at 5 mg/kg (Rattus norvegicus [14]): 74%; inhibition in vivo at 5 mg/kg (Rattus norvegicus [15]): 82%; inhibition in vivo at 5 mg/kg (Rattus norvegicus [16]): 97%; fraction unbound [17]: < 0.01 |
| 2020 | CCc1nc2ccc(C3CCN(S(C)(=O)=O)CC3)cn2c1N(C)c1nc(-c2ccc(F)cc2F)cs1 | – |
| 1710 | CCc1nc2ccc(N3CCN(Cc4ncon4)CC3)cn2c1N(C)c1nc(-c2ccc(F)cc2)cs1 | – |
| 280 | CCOC(=O)CN1CCN(c2ccc3nc(CC)c(N(C)c4nc(-c5ccc(F)cc5)cs4)n3c2)CC1 | – |
| 261 | CCc1nc2ccc(C3CCN(CC(=O)N(C)C)CC3)cn2c1N(C)c1nc(-c2ccc(F)cc2)cs1 | IC50 (Autotaxin [3]): 476 nM |
| 533 | CCc1nc2ccc(C3CCN(S(C)(=O)=O)CC3)cn2c1N(C)c1nc(-c2ccc(F)cc2C)cs1 | – |
| 6800 | CCc1nc2ccc(N3CCOCC3)cn2c1N(C)c1nc(-c2ccc(F)cc2)cs1 | IC50 (Autotaxin [2]): 8 nM; IC50 (Autotaxin [3]): > 50000 nM; inhibition [18]: < 50% |
| > 4100 | CCc1nc2ccc(N3CCN(Cc4ncc[nH]4)CC3)cn2c1N(C)c1nc(-c2ccc(F)cc2)cs1 | – |
| 86 | CCc1nc2ccc(C3CCN(CC(=O)N4CCCC4)CC3)cn2c1N(C)c1nc(-c2ccc(F)cc2)cs1 | IC50 (Autotaxin [3]): 115 nM |
| 1520 | CCc1nc2ccc(N3CCN(Cc4ncco4)CC3)cn2c1N(C)c1nc(-c2ccc(F)cc2)cs1 | – |
| 771 | CCc1nc2ccc(N3CCN(Cc4cnc[nH]4)CC3)cn2c1N(C)c1nc(-c2ccc(F)cc2)cs1 | IC50 (Autotaxin [3]): 4100 nM |
| > 10000 | CCc1nc2ccc(C(=O)NCCO)cn2c1N(C)c1nc(-c2ccc(Cl)cc2)cs1 | IC50 (Autotaxin [2]): 122 nM; IC50 (Autotaxin [3]): > 50000 nM; clearance [19]: 2.5 mL/min/kg; bioavailability [20]: 39%; inhibition [18]: < 50% |
| 1000 | CCc1nc2ccc(C3CCN(S(C)(=O)=O)CC3)cn2c1N(C)c1nc(-c2ccc(C(F)(F)F)cc2)cs1 | – |
| 4250 | CCc1nc2ccc(C3CCN(S(C)(=O)=O)CC3)cn2c1N(C)c1nc(-c2cc(F)cc(F)c2)cs1 | – |
| 9160 | CCc1nc2ccc(N3CCN(CC(=O)O)CC3)cn2c1N(C)c1nc(-c2ccc(F)cc2)cs1 | – |
| 231 | CCc1nc2ccc(N3CCN(CC(=O)N4CCOCC4)CC3)cn2c1N(C)c1nc(-c2ccc(F)cc2)cs1 | – |

| IC50 (Autotaxin [1]) [nM] | SMILES | further results |
| --- | --- | --- |
| 138 | CCc1nc2ccc(C3CCN(S(C)(=O)=O)CC3)cn2c1N(C)c1nc(-c2ccc(F)cc2)c(C#N)s1 | – |
| 493 | CCc1nc2ccc(C3CCN(S(C)(=O)=O)CC3)cn2c1N(C)c1nc(-c2ccc(Cl)nc2)cs1 | – |
| 2360 | CCc1nc2ccc(N3CCN(CCO)CC3)cn2c1N(C)c1nc(-c2ccc(F)cc2)cs1 | IC50 (Autotaxin [2]): 12 nM; IC50 (Autotaxin [3]): 6080 nM |
| 1900 | CCc1nc2ccc(C3CCN(S(C)(=O)=O)CC3)cn2c1N(C)c1nc(-c2ccc(F)c(F)c2)cs1 | – |
| 2370 | CCc1nc2ccc(C3CCN(CC(N)=O)CC3)cn2c1N(C)c1nc(-c2ccc(F)cc2)cs1 | – |
| > 10000 | CCc1nc2ccc(C3CCN(S(C)(=O)=O)CC3)cn2c1N(C)c1nc(-c2ccc(F)cc2)c(C(=O)O)s1 | – |
| 710 | CCc1nc2ccc(C3CCN(S(C)(=O)=O)CC3)cn2c1N(C)c1nc(-c2ccc(F)cc2)cs1 | IC50 (Autotaxin [3]): 1030 nM |
| 1610 | CCc1nc2ccc(C3CCN(CC(=O)NC4CC4)CC3)cn2c1N(C)c1nc(-c2ccc(F)cc2)cs1 | – |
| 804 | CCc1nc2ccc(C3CCN(S(C)(=O)=O)CC3)cn2c1N(C)c1nc2c(s1)Cc1ccc(F)cc1-2 | – |
| 1900 | CCc1nc2ccc(C3CCN(S(C)(=O)=O)CC3)cn2c1N(C)c1nc(C2CCCCC2)cs1 | – |
| 1410 | CCc1nc2ccc(C3CCN(S(C)(=O)=O)CC3)cn2c1N(C)c1nc(-c2ccc(F)cc2)c(C(N)=O)s1 | – |
| 6560 | CCOC(=O)N1CCC(NC(=O)c2ccc3nc(CC)c(N(C)c4nc(-c5ccc(Cl)cc5)cs4)n3c2)CC1 | IC50 (Autotaxin [2]): 5 nM; IC50 (Autotaxin [3]): 12600 nM |
| 1680 | CCc1nc2ccc(C3CCN(S(C)(=O)=O)CC3)cn2c1N(C)c1nc(-c2ccc(OC)cc2)cs1 | – |
| 2270 | CCc1nc2ccc(C3CCN(S(C)(=O)=O)CC3)cn2c1N(C)c1nc(-c2ccc(F)cc2)c(C)s1 | – |
| > 10000 | CCc1nc2ccc(-c3cccnc3)cn2c1N(C)c1nc(-c2ccc(F)cc2)cs1 | IC50 (Autotaxin [2]): 2 nM; IC50 (Autotaxin [3]): > 50000 nM; inhibition [18]: < 50% |
| 1210 | CCc1nc2ccc(C3CCN(S(C)(=O)=O)CC3)cn2c1N(C)c1nc2c(s1)Cc1cc(F)ccc1-2 | – |
| 126 | CCc1nc2ccc(C3CCN(S(C)(=O)=O)CC3)cn2c1N(C)c1nc(-c2ccc(F)cc2C#N)cs1 | – |
| 7610 | CCc1nc2ccc(C3CCN(S(C)(=O)=O)CC3)cn2c1N(C)c1nc(-c2ccc(C(C)(C)C)cc2)cs1 | – |
| 480 | CCOC(=O)CN1CCC(c2ccc3nc(CC)c(N(C)c4nc(-c5ccc(F)cc5)cs4)n3c2)CC1 | – |
